This note sets out measurements from ChEMBL document CHEMBL3593169, “Cytotoxic Homoisoflavones from the Bulbs of Bellevalia eigii” (J Nat Prod, 2015).

In one test the test system is MDA-MB-435. In words: Cytotoxicity against human MDA-MB-435 cells assessed as reduction in cell growth incubated for 72 hrs. In kind it is functional, cell-based. The following applies: MDA-MB-435, 72 h. In a few lines: (§1)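 Cells grown in RPMI 1640 with 10% FBS, penicillin and streptomycin at 37 °C, 5% CO2. Log-phase cells trypsinized, washed twice, seeded at about 5,000 per well and left overnight. Compounds in DMSO added for 72 h at 37 °C. Viability read by MTS-type absorbance assay (CellTiter 96 AQueous One). IC50 in μM relative to DMSO control. Vinblastine as positive control.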

In another test the test system is Candida albicans. In words: Antimicrobial activity against Candida albicans incubated for 4 days by broth microdilution method. In kind it is functional. The gist of the method: (§2)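 Broth microdilution in 1/10-strength BHIB+S; 2-fold compound dilution series inoculated with cell suspension. Incubated 4 days; growth scored visually by turbidity. MIC taken as lowest concentration with no turbidity relative to negative control. Each compound run in triplicate.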
Background: Dilution methods test growth across graded concentrations, often in twofold steps.

A further test has as its system HT-29. In words: Cytotoxicity against human HT-29 cells assessed as reduction in cell growth incubated for 72 hrs. In kind it is functional, cell-based. The following applies: HT-29, 72 h. In a few lines: as §1
Test [1] relates to Mycolicibacterium smegmatis. In words: Antimicrobial activity against Mycobacterium smegmatis incubated for 4 days by broth microdilution method. Format: functional. In a few lines: as §2
A further test concerns Aspergillus niger. In words: Antimicrobial activity against Aspergillus niger incubated for 4 days by broth microdilution method. In kind it is functional. The gist of the method:
as §2

Another test deals with Escherichia coli. In words: Antimicrobial activity against Escherichia coli incubated for 4 days by broth microdilution method. Format: functional. The gist of the method: as §2
The next test has as its system Staphylococcus aureus. In words: Antimicrobial activity against Staphylococcus aureus incubated for 4 days by broth microdilution method. Format: functional. The gist of the method:
as §2

The structures appear in SMILES notation. pIC50: −log10 of the molar value. ≈ marks a conversion by molar mass, not a printed value. Calls of active or inactive are those of the source. The rule behind the calls is not given here. Some results are limits rather than exact numbers.

In the case of `COc1cc2c(c(O)c1O)C(=O)[C@H](Cc1ccc(O)cc1)CO2`, the pIC50 with MDA-MB-435 and with HT-29 was less than 4.70 in each case. For the same molecule, the MIC result (in the test on Candida albicans; in test [1]; in the test on Aspergillus niger; in the test on Escherichia coli; in the test with Staphylococcus aureus) was “inactive” each time.
The molecule `CN[C@H](CC(C)C)C(=O)N[C@H]1C(=O)N[C@@H](CC(N)=O)C(=O)N[C@H]2C(=O)N[C@H]3C(=O)N[C@H](C(=O)N[C@H](C(=O)O)c4cc(O)cc(O)c4-c4cc3ccc4O)[C@H](O)c3ccc(c(Cl)c3)Oc3cc2cc(c3O[C@@H]2O[C@H](CO)[C@@H](O)[C@H](O)[C@H]2O[C@H]2C[C@](C)(N)[C@H](O)[C@H](C)O2)Oc2ccc(cc2Cl)[C@H]1O` [VANCOMYCIN] returned a minimum inhibitory concentration (MIC) in the test on Staphylococcus aureus (96 h) of 0.25 µg/mL (≈ 0.173 µM).
On to `O=C1c2c(O)cc(O)cc2OC[C@H]1Cc1ccc(O)c(O)c1`, for which the negative-log IC50 (pIC50) in the test on MDA-MB-435 and with HT-29 was less than 4.70 throughout. Further, the MIC entry (in the test with Candida albicans; in test [1]; in the test on Aspergillus niger; in the test with Escherichia coli; with Staphylococcus aureus) was “inactive” each time.
For the molecule `COc1cc(O)c2c(c1)OC[C@@](O)(Cc1ccc(O)cc1)C2=O`, the pIC50 in the test with MDA-MB-435 and in the test on HT-29 was less than 4.70 throughout. For the same molecule, the MIC result (in the test on Candida albicans; in test [1]; in the test on Aspergillus niger; in the test on Escherichia coli; in the test on Staphylococcus aureus) was “inactive” each time.
On to `O=C(O)c1cn(C2CC2)c2cc(N3CCNCC3)c(F)cc2c1=O` [CIPROFLOXACIN], for which it took 2 µg/mL (≈ 6.04 µM) to inhibit growth in test [1] (96 h) (MIC).
On to `CC[C@]1(O)C[C@@H]2CN(CCc3c([nH]c4ccccc34)[C@@](C(=O)OC)(c3cc4c(cc3OC)N(C)[C@H]3[C@@](O)(C(=O)OC)[C@H](OC(C)=O)[C@]5(CC)C=CCN6CC[C@]43[C@@H]65)C2)C1` [VINBLASTINE], for which the pIC50 in the test on MDA-MB-435 is 9.30; in the test on HT-29 it was 8.35.
`COc1cc(O)c2c(c1OC)OC[C@@H](Cc1ccc(O)c(O)c1)C2=O`: the pIC50 in the test on MDA-MB-435 and in the test on HT-29 was less than 4.70 in each case. Moreover, the MIC result (with Candida albicans; in test [1]; with Aspergillus niger; with Escherichia coli; with Staphylococcus aureus) was “inactive” each time.
As for `O=C1/C(=C/c2ccc(O)cc2)COc2cc(O)cc(O)c21`, the negative-log IC50 (pIC50) with MDA-MB-435 and in the test with HT-29 was less than 4.70 in each case. For the same molecule, the MIC result (in the test with Candida albicans; in test [1]; in the test on Aspergillus niger; in the test on Escherichia coli; in the test with Staphylococcus aureus) was “inactive” in each case.
Consider `COc1ccc(C[C@@H]2COc3c(OC)c(OC)cc(O)c3C2=O)cc1O`, for which the negative-log IC50 (pIC50) in the test with MDA-MB-435 is 5.96; in the test with HT-29, 4.76. The MIC entry (in the test with Candida albicans; in test [1]; with Aspergillus niger; with Escherichia coli; in the test with Staphylococcus aureus) was “inactive” each time.
Take `COc1cc(O)c2c(c1OC)OC[C@@H](Cc1ccc(O)cc1)C2=O`: the negative logarithm of the IC50 (pIC50) with MDA-MB-435 and with HT-29 was less than 4.70 throughout. For the same molecule, the MIC entry (with Candida albicans; in test [1]; in the test on Aspergillus niger; with Escherichia coli; in the test on Staphylococcus aureus) was “inactive” in each case.
On to `CS/C=C/C(=O)OC[C@H](O)c1ccccc1`, for which the negative-log IC50 (pIC50) in the test on MDA-MB-435 and with HT-29 was less than 4.70 throughout. In addition, the MIC result (in the test with Candida albicans; in test [1]; with Aspergillus niger; in the test on Escherichia coli; in the test with Staphylococcus aureus) was “inactive” each time.
As to `COc1cc(O)c2c(c1OC)OC/C(=C\c1ccc(O)c(O)c1)C2=O`, the negative logarithm of the IC50 (pIC50) in the test on MDA-MB-435 is 5.34; in the test on HT-29, less than 4.70. Besides, the minimal inhibitory concentration (MIC) in the test with Candida albicans (96 h) was greater than 93 µg/mL; in test [1] (96 h) it was 47 µg/mL (≈ 137 µM); in the test with Aspergillus niger (96 h), greater than 93 µg/mL; in the test with Escherichia coli (96 h), greater than 93 µg/mL; against Staphylococcus aureus (96 h), 93 µg/mL (≈ 270 µM).
On to `COc1c(O)c(O)c2c(c1OC)OC[C@@H](Cc1ccc(O)cc1)C2=O`, for which the pIC50 with MDA-MB-435 and in the test with HT-29 was less than 4.70 throughout. Moreover, the MIC entry (with Candida albicans; in test [1]; in the test with Aspergillus niger; with Escherichia coli; in the test on Staphylococcus aureus) was “inactive” in each case.
`COc1c(O)cc(O)c2c1OC/C(=C\c1ccc(O)cc1)C2=O`: the pIC50 in the test on MDA-MB-435 and in the test on HT-29 was less than 4.70 throughout. For the same molecule, the MIC in the test on Candida albicans (96 h) is greater than 48 µg/mL; in test [1] (96 h), 24 µg/mL (≈ 76.4 µM); with Aspergillus niger (96 h), greater than 48 µg/mL; in the test on Escherichia coli (96 h), greater than 48 µg/mL; in the test with Staphylococcus aureus (96 h) it was greater than 48 µg/mL.
Turning to `COc1cc(/C=C/C(=O)NCCc2ccc(O)cc2)ccc1O` [N-TRANS-FERULOYL TYRAMINE], the negative logarithm of the IC50 (pIC50) in the test on MDA-MB-435 and with HT-29 was less than 4.70 in each case. The MIC entry (in the test on Candida albicans; in test [1]; with Aspergillus niger; with Escherichia coli; in the test with Staphylococcus aureus) was “inactive” in each case.
Turning to `COc1ccc(C[C@@H]2COc3cc(O)cc(O)c3C2=O)cc1O`, the figures for the pIC50 in the test on MDA-MB-435 and in the test on HT-29 were 6.00 and less than 4.70, respectively. Also, the minimal inhibitory concentration (MIC) was greater than 138 µg/mL against Candida albicans (96 h); 17 µg/mL (≈ 53.7 µM) in test [1] (96 h); greater than 138 µg/mL against Aspergillus niger (96 h); greater than 138 µg/mL in the test with Escherichia coli (96 h); greater than 138 µg/mL against Staphylococcus aureus (96 h).
Turning to `COc1cc(O)c2c(c1OC)OC/C(=C\c1ccc(O)cc1)C2=O`, the negative-log IC50 (pIC50) is 4.88 with MDA-MB-435 and less than 4.70 with HT-29. For the same molecule, the MIC entry (in the test with Candida albicans; in test [1]; in the test with Aspergillus niger; with Escherichia coli; in the test on Staphylococcus aureus) was “inactive” in each case.
Take `CC1(C)S[C@@H]2[C@H](NC(=O)[C@H](N)c3ccccc3)C(=O)N2[C@H]1C(=O)O` [AMPICILLIN]: the lowest concentration to inhibit growth in the test with Escherichia coli (96 h) (MIC) was 8 µg/mL (≈ 22.9 µM).
Regarding `COc1cc(O)c2c(c1O)OC[C@@H](Cc1ccc(O)cc1)C2=O`, the pIC50 with MDA-MB-435 and in the test with HT-29 was less than 4.70 throughout. The MIC result (with Candida albicans; in test [1]; in the test with Aspergillus niger; in the test with Escherichia coli; in the test with Staphylococcus aureus) was “inactive” each time.
With `COc1cc(O)c2c(c1OC)OCCC2=O`, the negative-log IC50 (pIC50) with MDA-MB-435 and with HT-29 was less than 4.70 throughout. In addition, the MIC entry (with Candida albicans; in test [1]; with Aspergillus niger; with Escherichia coli; in the test on Staphylococcus aureus) was “inactive” in each case.
As for `O=C1c2c(O)cc(O)cc2OC[C@H]1Cc1ccc(O)cc1`, the negative-log IC50 (pIC50) with MDA-MB-435 and in the test on HT-29 was less than 4.70 each time. In addition, the minimal inhibitory concentration (MIC) in the test on Candida albicans (96 h) was greater than 125 µg/mL; in test [1] (96 h), 63 µg/mL (≈ 220 µM); with Aspergillus niger (96 h) it was greater than 125 µg/mL; in the test on Escherichia coli (96 h) it was greater than 125 µg/mL; with Staphylococcus aureus (96 h), greater than 125 µg/mL.
For `COc1cc2c(cc1O)C[C@]21COc2cc(O)cc(O)c2C1=O`, the negative logarithm of the IC50 (pIC50) with MDA-MB-435 and in the test on HT-29 was less than 4.70 throughout. The MIC result (with Candida albicans; in test [1]; in the test on Aspergillus niger; with Escherichia coli; with Staphylococcus aureus) was “inactive” in each case.
On to `C[C@@H]1[C@H](O)[C@@H](C)/C=C/C=C/C=C/C=C/C=C/C=C/C=C/[C@H](O[C@@H]2O[C@H](C)[C@@H](O)[C@H](N)[C@@H]2O)C[C@@H]2O[C@](O)(C[C@@H](O)C[C@@H](O)[C@H](O)CC[C@@H](O)C[C@@H](O)CC(=O)O[C@H]1C)C[C@H](O)[C@H]2C(=O)O` [AMPHOTERICIN B], for which the figures for the MIC against Candida albicans (96 h) and against Aspergillus niger (96 h) were 16 µg/mL (≈ 17.3 µM) and 31 µg/mL (≈ 33.5 µM), respectively.

In general, pIC50 refers to −log10 of the IC50, conventionally taken in molar units. As a reminder, the MIC is the lowest concentration found to suppress growth.
